According to PubChem BioAssay AID540281 (Sanford-Burnham Center for Chemical Genomics, 2011):
“And” between values parts separate entries of the source, which are not always exact repeats. Identical values can stand only once. In all, about 2,500 compounds went through this assay and about 1,500 (60%) were called active. The set was probably picked from earlier hits. A selection follows. A number with no mark means an inactive call.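 The calls were made as follows: active = inhibition of at least 30% at 20 µM; inactive = the rest.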

The compounds below were run against Carboxy-terminal domain RNA polymerase II polypeptide A small phosphatase 1 (Homo sapiens) (UniProt Q9GZU7) (assay: SCP1 dephosphorylation blockade at one dose – biochemical, colorimetric, single concentration, confirmation (AID 540281;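 also: plate controls were DMSO with enzyme for no effect and buffer wells lacking enzyme for full effect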)). Details: recombinant SCP-1 catalytic domain, phosphate release, malachite green absorbance; at 20 µM; hits give high values.
Chain of Carboxy-terminal domain RNA polymerase II polypeptide A small phosphatase 1 (Homo sapiens) (Q9GZU7 76-261 limits assumed): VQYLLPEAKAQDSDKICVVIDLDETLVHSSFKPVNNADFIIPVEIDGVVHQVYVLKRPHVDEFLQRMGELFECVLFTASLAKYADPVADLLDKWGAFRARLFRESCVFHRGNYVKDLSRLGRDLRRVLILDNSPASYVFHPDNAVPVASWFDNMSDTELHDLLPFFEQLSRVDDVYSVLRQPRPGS
How it was run: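 Material: SCP-1 enzyme, residues 76-261; Times: 45 min phosphatase reaction at RT; Reagent: Phospho-17-mer peptide substrate; Dosing: single 20 µM final compound concentration, 1.0% DMSO; Medium: Acidic Tris acetate with 10 mM MgCl2 and Tween-20, pH 5.5; Technique: absorbance at 630 nm, free phosphate colorimetry.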
In the case of `COc1ccc(NC(=O)CN(C)C(=O)/C=C/c2cn(Cc3ccccc3)nc2-c2cccnc2)cc1`, the inhibition is reported as 84.6% (active).
`CC(NC(=O)CC1SC(N)=NC1=O)c1ccccc1` (stereo not drawn) showed an inhibition of -28.8%.
For `Cc1cc(/C=C2\SC(=O)N(C)C2=O)c(C)n1-c1cccc(C(=O)O)c1`, the inhibition was 38.7% (active).
With `Cc1ccc(S(=O)(=O)Nc2nc(C)cc(-n3nc(C)cc3C)n2)cc1` the inhibition was -2.85%.
`Cc1ccc(C(=O)NNC(=O)c2cc3cc4ccccc4nc3s2)cc1` was tested, and the inhibition was 61% (active).
With `C[n+]1ccc(C(=O)NCc2ccccc2)cc1` the inhibition was 80.1% (active).
With `COc1ccc(OC)c(NC(=O)CSc2nc(-c3ccccc3)cc(=O)[nH]2)c1` the inhibition was -9.58%.
For `N#Cc1c(-c2cccs2)nc(SCC(=O)c2ccc(Br)cc2)[nH]c1=O`, the inhibition was 78.5% (active).
Work on `O=C(COC(=O)/C=C/c1ccc(Br)o1)Nc1cccc(S(=O)(=O)N2CCOCC2)c1` yielded an inhibition of 16.4%.
For `O=C(COC(=O)c1ccc(F)cc1F)Nc1ncccn1`, the inhibition was 52.5% (active).
`O=C(CCS(=O)(=O)c1ccc(Br)cc1)NCCc1ccc(Cl)cc1` was tested, and the inhibition was 55.6% (active).
For `O=C(NNC(=O)c1ccc2ccccc2c1)c1ccc(Cl)cc1`, the inhibition was 57.2% (active).
For `CCCCCN1CC(O)=C(c2nc(-c3ccc(Cl)cc3)cs2)C1=N`, the inhibition was 71.5% (active).
`Cc1ccc(N=Cc2c(O)n(-c3nccs3)c(=O)c3ccccc23)c(C)c1` showed an inhibition of -12.9%.
`COc1cccc(CC(=O)OCC(=O)NCc2ccc3c(c2)OCO3)c1` gave an inhibition of -5.6%.
With `CNS(=O)(=O)c1cccc(C(=O)OCC(=O)N2c3ccccc3NC(=O)C2(C)C)c1` the inhibition was 48.6% (active).
`COCCCNc1nc2ccccc2nc1NS(=O)(=O)c1ccc(F)cc1` gave an inhibition of -5.57%.
`Cc1ccc(SCC(=O)NC(=O)NCc2ccco2)c(C)c1` was tested, and the inhibition was 73.6% (active).
With `Cc1ccc(NC(=O)COc2ccc(/C=N\NC(=O)c3cccnc3)cc2)cc1C` the inhibition was 81% (active).
In the case of `Cc1nn(-c2cc(Cl)ccc2N)c(=O)c2ccccc12`, the inhibition is reported as 32.6% (active).
`O=C(CN1CCN(S(=O)(=O)/C=C/c2ccccc2)CC1)NC(=O)NCc1ccco1` gave an inhibition of 10.9%.
`Cc1ccc(S(=O)(=O)Nc2ccc3c(c2)C(=O)N([C@H](C)CO)C[C@@H](C)[C@@H](CN(C)C(=O)Nc2cccc4ccccc24)O3)cc1` showed an inhibition of 5.11%.
With `CO/N=C(\C(=O)N[C@@H]1C(=O)N2C(C(=O)O)=C(COC(C)=O)CS[C@H]12)c1csc(N)n1` (stereo in doubt) the inhibition was 43.7% (active).
With `O=C(N/N=C/c1ccco1)c1ccc(C(=O)N/N=C/c2ccco2)o1` the inhibition was 56.8% (active).
For `COc1ccc(Cl)cc1C=CC=NNC(=O)c1ccncc1`, the inhibition was 38.5% (active).
With `CCOC(=O)C1=C(C)c2ccccc2OC1(C)C(=O)OCC` (stereo not drawn) the inhibition was 39.1% (active).
With `Cc1oc2c(C)c3oc(=O)c(CC(=O)N[C@@H](CC(C)C)C(=O)N[C@@H](Cc4ccccc4)C(=O)O)c(C)c3cc2c1C` the inhibition was 80.1% (active).
With `CCCc1nc(-c2cc3cc(C)ccc3[nH]c2=O)no1` the inhibition was 84.7% (active).
With `O=C(NN1C(=O)C2C3C=CC(O3)C2C1=O)c1ccccc1` (stereo not drawn) the inhibition was -10.8%.
`COCCCn1c(Cc2csc(Nc3cccc(Cl)c3)n2)nnc1SCC(=O)OC1CCCCC1` was tested, and the inhibition was 59.1% (active).
`COc1cc(Cl)cc(C2NC(=O)NC(C)=C2C(=O)NCc2ccccc2)c1O` (stereo not drawn) was tested, and the inhibition was -19.7% and -13.7%.
For `CCc1ccc(NC(=O)CS(=O)CC(=O)NCCCc2ccccc2)cc1` (stereo not drawn), the inhibition was 93.8% (active).
`CS(=O)(=O)C1=NN2C(=N)/C(=C\c3ccc(OCCOc4ccccc4)cc3)C(=O)N=C2S1` was tested, and the inhibition was 72% (active).
With `CC(C)c1ccc(NC(=S)NNc2ccc(Cl)c(C(=O)O)c2)cc1` the inhibition was 4.8%.
For `COc1ccc(OCC(=O)NNC(=O)c2ccc(-c3ccccc3)cc2)cc1`, the inhibition was 67.5% (active).
With `O=C1CCC(CCC(=O)N2CCCC(C(=O)c3ccc(Cl)cc3)C2)=NN1` (stereo not drawn) the inhibition was -8.97%.
`NC(=O)NC(=O)CSc1nc2cc([N+](=O)[O-])ccc2n1-c1cccc(C(F)(F)F)c1` showed an inhibition of -1.8%.
`CC(=O)Nc1ccc(N2C(=O)CCC2=O)cc1C` showed an inhibition of -5.6%.
For `COc1ccc2[nH]c3c(C)c4cc[n+](C)cc4c(C)c3c2c1`, the inhibition was -2.43%.
`CCOc1ccccc1/C=c1\sc2nc(-c3ccco3)nn2c1=O` was tested, and the inhibition was 61% (active).
With `N#Cc1ccc(C(=O)Nc2cccc3cccnc23)c(F)c1` the inhibition was 3.88%.
For `O=C(CCC(=O)N/N=C/c1ccc(Br)o1)N/N=C/c1ccc(Br)o1`, the inhibition was 40.3% (active).
For `Cc1c(Cl)cnc(NC(=O)COC(=O)c2ccc(S(=O)(=O)NCc3ccco3)cc2)c1Cl`, the inhibition was 67% (active).
With `O=C(COC(=O)c1ccccc1O)NCc1ccco1` the inhibition was 59.3% (active).
For `CCOc1ccc2nc(N(CCCN(C)C)C(=O)c3ccc(C(=O)c4ccccc4)cc3)sc2c1`, the inhibition was -4.94%.
For `CCOC(=O)C1CCCN(C(=O)CN(c2ccc(OC)cc2)S(=O)(=O)c2c(C)noc2C)C1` (stereo not drawn), the inhibition was -13.6%.
In the case of `O=c1[nH]n(-c2ccc([N+](=O)[O-])cc2)c(=O)c2ccccc12`, the inhibition is reported as 46.7% (active).
`CCCCSc1nnc(-c2ccc(C)cc2)o1` was tested, and the inhibition was -16.3%.
`Cc1ccc(Cc2nnc(SCC(=O)Nc3ccc(C)cc3C)[nH]c2=O)cc1` was tested, and the inhibition was 39.7% (active).
For `CN(CC(=O)Nc1cccc(F)c1)C(=O)C1CC(=O)N(CCc2ccccc2)C1` (stereo not drawn), the inhibition was -11.8%.
`O=S(=O)(Nc1ccccc1Cl)c1cccc2nsnc12` was tested, and the inhibition was 48.1% (active).
For `CC1=NN(C(=O)CCc2ccccc2O)C(O)(C(F)(F)F)C1` (stereo not drawn), the inhibition was -13.9%.
In the case of `C=C1c2cccc(OC)c2O[C@H](C(=O)OCC)[C@@H]1CCCCCC`, the inhibition is reported as 88% (active).
`Cc1ccc(NC(=O)COC(=O)C2C3CC4OC(=O)C2C4C3)cc1Cl` (stereo not drawn) gave an inhibition of -2.24%.
`Cc1ccc(CCNC(=O)c2ccc3nc4ccccc4c(=O)n3c2)cc1` was tested, and the inhibition was 41.5% (active).
With `ON=C1/C(=N\O)CC2(C/C1=N/O)OCCO2` the inhibition was 36.9% (active).
`O=C(Nc1cccnc1)c1cc2cc(Br)ccc2oc1=O` was tested, and the inhibition was 68.8% (active).
With `CC(C)CCOc1ccc(C(=O)C[N+]2(C)CCOCC2)cc1` the inhibition was 98.7% (active).
For `O=c1c2cc(-c3ccccc3)sc2nc2n1N=C(c1cccs1)CS2`, the inhibition was 38.4% (active).
Work on `COc1ccc(NC(=O)N(C)C[C@H]2Oc3ccc(NC(=O)C4CC4)cc3C(=O)N([C@H](C)CO)C[C@@H]2C)cc1` yielded an inhibition of 2.35%.
`CC(=O)Nc1ccccc1Sc1ccc2c3c(cccc13)C(=O)N(c1ccc(C)cc1)C2=O` was tested, and the inhibition was 0.82%.
Compound `Cc1c([N+](=O)[O-])c(N)nn1C` has an inhibition of 3.58%.
`CCC(=O)Nc1ccccc1N1CCN(S(C)(=O)=O)CC1` was tested, and the inhibition was -7.14%.
`COc1cc(SC)ccc1C(=O)NNC(=O)C1COc2ccccc2O1` (stereo not drawn) was tested, and the inhibition was 5.11%.
For `Cc1ccc(CCCOC(=O)C[N+]2(C)CCCC2)cc1`, the inhibition was 78.5% (active).
With `Cc1ccccc1NC(=O)CN1C(=O)N/C(=C\c2cccn2-c2cccc(C(=O)O)c2)C1=O` the inhibition was 82.2% (active).
In the case of `O=C(CCNC(=O)c1ccccc1)NN=Cc1ccc(Br)o1`, the inhibition is reported as 45% (active).
Compound `O=[N+]([O-])c1cc(S(=O)(=O)Nc2cccc(Cl)c2)ccc1N=Nc1c(O)[nH]c2ccccc12` has an inhibition of 8.78%.
`O=C(c1ccc2c(c1)OCO2)N1CCNc2ccccc2C1` was tested, and the inhibition was -27.2%.
Work on `COc1cccc2sc(N(CCCN(C)C)C(=O)C(c3ccccc3)c3ccccc3)nc12` yielded an inhibition of -18.8%.
With `O=C(c1ccc(CS(=O)(=O)c2ccccc2)o1)N1CCN(c2ccccc2)CC1` the inhibition was 59.1% (active).
`COC(=O)c1ccccc1NC(=O)C1(S(=O)(=O)c2ccc(Cl)cc2)CC1` showed an inhibition of -25%.
`Cc1c(CCC(=O)O)c(=O)oc2c(C)c(OCc3ccccc3Cl)ccc12` was tested, and the inhibition was 58.5% (active).
For `COc1ccc(S(=O)(=O)c2c[nH]c(=S)[nH]c2=O)cc1Cl`, the inhibition was 40.6% (active).
With `CN(c1ccccc1)S(=O)(=O)c1ccc(Cl)c(C(=O)OCC(=O)NCc2ccco2)c1` the inhibition was 56.5% (active).
In the case of `N#Cc1ccccc1CN1C(=O)S/C(=C/c2cccn2-c2cccc(C(=O)O)c2)C1=O`, the inhibition is reported as 67% (active).
Work on `COc1cc(/C=C/C2=CC(C)(C)NC(=S)N2)cc(OC)c1OC` yielded an inhibition of -11.8%.
In the case of `C[N+](C)(C)CCNC(=O)c1cc[n+](Cc2ccccc2)c(/C=N/O)c1`, the inhibition is reported as 83.3% (active).
In the case of `CSc1ccc(/C=N/NC(=O)c2cccc(Cl)c2)cc1`, the inhibition is reported as 59.9% (active).
With `COc1cccc(NC(C)=[N+](C)CCNS(=O)(=O)c2ccc(Cl)cc2)c1` the inhibition was 92.4% (active).
In the case of `Cc1ccn2c(=O)nc(SCC(=O)NCc3ccc4c(c3)OCO4)nc2c1`, the inhibition is reported as 57.6% (active).
In the case of `COc1ccc(/C=C/C(=O)OCC(=O)NC2CCCCCC2)cc1OC`, the inhibition is reported as 45.2% (active).
`O=C(COC(=O)CCC(=O)c1cccs1)NCc1ccco1` was tested, and the inhibition was 75.5% (active).
Work on `C=CC1C(OC2OC(CO)C(O)C(O)C2O)OC=C(C(=O)OC)C1CC1CC(=O)CC(CC(=O)CCc2ccc(O)cc2)O1` (stereo not drawn) yielded an inhibition of -13.1%.
In the case of `C=Cc1ccc(C(=O)N2CCCC(CCC(=O)N3CCN(c4ccccn4)CC3)C2)cc1` (stereo not drawn), the inhibition is reported as 67% (active).
`COC(=O)C[n+]1cccc2ccccc21` was tested, and the inhibition was 21%.
`Cn1c(N)c(C(=O)COC(=O)c2ccc3ccccc3c2)c(=O)n(C)c1=O` was tested, and the inhibition was -18.1%.
With `COC(=O)c1ccc(-c2c(-c3ccccc3)ncc3cc(OC)c(OC)cc23)cc1` the inhibition was -1.8%.
For `O=C(c1cc2c(s1)CCC2)N1CCN(c2ccccc2)CC1`, the inhibition was 31.4% (active).
`CC1CCN(c2ccc(S(=O)(=O)Nc3cc(C(=O)O)cc(C(=O)O)c3)cc2[N+](=O)[O-])CC1` was tested, and the inhibition was 51.3% (active).
In the case of `COc1ccc(N2CCN(C(=O)CSc3nc4cc(OC)c(OC)cc4cc3C#N)CC2)cc1`, the inhibition is reported as 25.3%.
With `O=C(COc1ccc(-n2cnnn2)cc1)Nc1ccccc1Cl` the inhibition was 56.8% (active).
In the case of `Cc1c(CCC(=O)O)c(=O)oc2cc(OCc3ccc(Br)cc3)ccc12`, the inhibition is reported as 38.7% (active).
